From ChEMBL document CHEMBL2331246, “Synthesis and biological evaluation of substituted 2-benzoylpyridine thiosemicarbazones: novel structure-activity relationships underpinning their anti-proliferative and chelation efficacy” (Bioorg Med Chem Lett, 2013)

What was measured:
[1] = tested on: SK-N-MC; experiment: Induction of cellular iron mobility in human SK-N-MC cells assessed as iron release at 25 uM for 3 hrs at 37 degC; format: functional
How it was run: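 Cells prelabeled with 59Fe-transferrin (0.75 µM) 3 h at 37 °C, washed four times with ice-cold PBS, then given control medium or chelator (25 µM) 3 h at 37 °C; released 59Fe expressed as % of intracellular 59Fe. Mean ± SD, three experiments, triplicate determinations.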

[2] = tested on: SK-N-MC; experiment: Antiproliferative activity against human SK-N-MC cells measured after 72 hrs at 37 degC by MTT assay; format: functional, cell-based
How it was run: (§1)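 Cells seeded and left to attach 24 h, then exposed to control medium or chelator for 72 h at 37 °C; proliferation read by MTT assay.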

[3] = tested on: SK-N-MC; experiment: Inhibition of cellular iron uptake in human SK-N-MC cells assessed as iron uptake at 25 uM for 3 hrs at 37 degC relative to control; format: functional; parameters: scale not given: the % may be the effect or the level left
How it was run: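 59Fe-transferrin (0.75 µM) given to cells 3 h at 37 °C with or without chelator (25 µM); washed four times on ice, internalized 59Fe measured and expressed as % of control. Mean ± SD of three experiments with three determinations each.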

[4] = tested on: MRC5; experiment: Antiproliferative activity against human MRC5 cells measured after 72 hrs at 37 degC by MTT assay; format: functional, cell-based; conditions: MRC5, 72 h; how it was run: as §1

Row | Structure (SMILES) | Activity [1] | IC50 [2] | Activity [3] | IC50 [4]
1 | C=CCNC(=S)N/N=C(/c1ccccc1)c1cccc(C)n1 | 9% | > 6.25 µM | 14% | > 6.25 µM
2 | CCNC(=S)N/N=C(/c1ccc(OC)c(OC)c1)c1cccc(C)n1 | 21% | > 6.25 µM | 14% | > 6.25 µM
3 | CNC(=S)N/N=C(/c1ccccc1)c1cccc(C)n1 | 9% | 5.32 µM | 14% | > 6.25 µM
4 | COc1ccc(/C(=N/NC(N)=S)c2cccc(C)n2)cc1 | 15% | > 6.25 µM | 14% | > 6.25 µM
5 | C=CCNC(=S)N/N=C(/c1ccc(OC)c(OC)c1)c1cccc(C)n1 | 21% | > 6.25 µM | 14% | > 6.25 µM
6 | C=CCNC(=S)N/N=C(/c1ccc(OC)cc1)c1cccc(C)n1 | 15% | > 6.25 µM | 14% | > 6.25 µM
7 | COc1ccc(/C(=N/NC(N)=S)c2cccc(C)n2)cc1OC | 21% | > 6.25 µM | 14% | > 6.25 µM
8 | COc1ccc(/C(=N/NC(=S)Nc2ccccc2)c2cccc(C)n2)cc1 | 15% | 1.75 µM | 58% | 3.81 µM
9 | CC(=O)N(O)CCCCCNC(=O)CCC(=O)N(O)CCCCCNC(=O)CCC(=O)N(O)CCCCCN [DEFEROXAMINE] |  | 21.6 µM | 80% | 
10 | CN(C)C(=S)NN=C(c1ccccn1)c1ccccn1 |  |  | 5% | 
11 | CCNC(=S)N/N=C(/c1ccc(OC)cc1)c1cccc(C)n1 | 15% | > 6.25 µM | 14% | > 6.25 µM
12 | CNC(=S)N/N=C(/c1ccc(OC)c(OC)c1)c1cccc(C)n1 | 21% | > 6.25 µM | 14% | > 6.25 µM
13 | Cc1cccc(/C(=N\NC(=S)N(C)C)c2ccccc2)n1 | 9% | 0.009 µM | 14% | 0.021 µM
14 | Cc1cccc(/C(=N\NC(N)=S)c2ccccc2)n1 | 9% | > 6.25 µM | 14% | > 6.25 µM
15 | Cc1cccc(/C(=N\NC(=S)Nc2ccccc2)c2ccccc2)n1 | 9% | 2.8 µM | 58% | > 6.25 µM
16 | COc1ccc(/C(=N/NC(=S)N(C)C)c2cccc(C)n2)cc1 | 15% | 2.2 µM | 14% | > 6.25 µM
17 | CCNC(=S)N/N=C(/c1ccccc1)c1cccc(C)n1 | 9% | 0.88 µM | 14% | > 6.25 µM
18 | COc1ccc(/C(=N/NC(=S)N(C)C)c2cccc(C)n2)cc1OC | 41% | 2.48 µM | 14% | > 6.25 µM
19 | COc1ccc(/C(=N/NC(=S)Nc2ccccc2)c2cccc(C)n2)cc1OC | 21% | 0.62 µM | 58% | 2.11 µM
20 | CNC(=S)N/N=C(/c1ccc(OC)cc1)c1cccc(C)n1 | 42% | > 6.25 µM | 22% | > 6.25 µM
